Series [1] is described as follows: Thermodynamic aqueous solubility of the compound in fasted state simulated intestinal fluid after 24 hrs by HPLC analysis. It counts as physicochemical. Particulars: read-out: Therm_solubility. The gist of the method: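 Solubility in FaSSIF. The sample was filtered and concentration measured by HPLC/UV.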
Series [2] is described as follows: Apparent permeability from apical to basolateral side of human Caco2 cells. It counts as ADME, cell-based. Conditions: Caco-2.
Series [3] can be described thus: Apparent permeability from basolateral to apical side of human Caco2 cells. It counts as ADME, cell-based. Particulars: Caco-2. For orientation: Passage across Caco-2 layers is used to estimate intestinal permeability.
A short description of series [4]: Cmax in rat at […], po. The format is ADME, organism-based. Also on record: dose 2.5 mg/kg, route oral. Particulars: in vivo.
Series [5] in a line: Tmax in rat at […], po. It counts as ADME, organism-based. Also on record: dose 2.5 mg/kg, route oral. Particulars: in vivo.
Series [6] can be described thus: AUC in rat at […], po. Also on record: dose 2.5 mg/kg, route oral. Particulars: plasma. It counts as ADME, organism-based.
Series [7] in a line: Oral bioavailability in rat at […]. The format is ADME, organism-based. Conditions: in vivo.

Molecules are shown by their SMILES. In brackets after ≈: the same amount, converted by molar mass.

Results on 20 compounds are retold here after ChEMBL document CHEMBL2321720, “Development of triarylsulfonamides as novel anti-inflammatory agents” (Bioorg Med Chem Lett, 2013).

Turning to `O=S(=O)(Nc1cccc(CO)c1)c1ccc(-c2ccc(F)cc2)cc1Cl`, in series [1], the solubility thermodynamic at 24 h was 25 µg/mL (≈ 63.8 µM).

With `Cc1c(CO)cccc1NS(=O)(=O)c1ccc(-c2ccc(F)cc2)cc1`, the solubility thermodynamic at 24 h in series [1] is 24 µg/mL (≈ 64.6 µM).

For the compound `Cc1c(CO)cccc1NS(=O)(=O)c1ccc(-c2ccc(F)cc2F)cc1`, the solubility thermodynamic at 24 h in series [1] was 43 µg/mL (≈ 110 µM).

As to `Cc1c(CO)cccc1NS(=O)(=O)c1ccc(-c2ccc(Br)cc2)cc1`, the solubility thermodynamic at 24 h in series [1] was 12 µg/mL (≈ 27.8 µM).

Regarding `Cc1ccc(CO)cc1NS(=O)(=O)c1ccc(-c2ccc(Br)cc2)cc1`, the solubility thermodynamic at 24 h in series [1] was 47 µg/mL (≈ 109 µM).

As to `O=S(=O)(Nc1cccc(CO)c1Cl)c1ccc(-c2ccc(Br)cc2)cc1`, the solubility thermodynamic at 24 h in series [1] was 14 µg/mL (≈ 30.9 µM).

On to `O=S(=O)(Nc1cc(CO)ccc1Cl)c1ccc(-c2ccc(Br)cc2)cc1`, for which the solubility thermodynamic at 24 h in series [1] is 11 µg/mL (≈ 24.3 µM).

On to `O=S(=O)(Nc1ccc(O)c(CO)c1)c1ccc(-c2ccc(Br)cc2)cc1`, for which, in series [1], the solubility thermodynamic at 24 h was 4 µg/mL (≈ 9.21 µM).

`O=S(=O)(Nc1cc(CO)ccc1O)c1ccc(-c2ccc(Br)cc2)cc1`: the solubility thermodynamic at 24 h in series [1] was 12 µg/mL (≈ 27.6 µM).

For the compound `O=S(=O)(Nc1cc(CO)ccc1O)c1ccc(-c2ccc(F)cc2F)cc1`, the solubility thermodynamic at 24 h in series [1] is 12 µg/mL (≈ 30.7 µM).

Turning to `O=S(=O)(Nc1cccc(CO)c1O)c1ccc(-c2ccc(Br)cc2)cc1`, the solubility thermodynamic at 24 h in series [1] is 19 µg/mL (≈ 43.7 µM).

For the compound `O=S(=O)(Nc1ccc(CO)c(CO)c1)c1ccc(-c2ccc(F)cc2F)cc1`, the solubility thermodynamic at 24 h in series [1] was 32 µg/mL (≈ 78.9 µM).

Regarding `O=S(=O)(Nc1ccc(-c2ccc(Cl)cc2Cl)cc1)c1cccc(CO)c1`, the solubility thermodynamic at 24 h in series [1] is 40 µg/mL (≈ 98 µM).

Consider `O=S(=O)(Nc1cccc(CO)c1)c1ccc(-c2ccccc2)cc1`, for which the solubility thermodynamic at 24 h in series [1] is 11 µg/mL (≈ 32.4 µM).

For `O=S(=O)(Nc1cccc(CO)c1)c1ccc(-c2ccc(Br)cc2)cc1`, the solubility thermodynamic at 24 h in series [1] was 22 µg/mL (≈ 52.6 µM).

For `Cc1ccc(-c2ccc(S(=O)(=O)Nc3cccc(CO)c3)cc2)cc1`, the solubility thermodynamic at 24 h in series [1] is 21 µg/mL (≈ 59.4 µM).

Take `O=S(=O)(Nc1cccc(CO)c1)c1ccc(-c2ccccc2F)cc1`: the solubility thermodynamic at 24 h in series [1] is 57 µg/mL (≈ 159 µM).

Turning to `O=S(=O)(Nc1cccc(CO)c1)c1ccc(-c2ccc(F)cc2F)cc1`, in series [1], the solubility thermodynamic at 24 h is 50 µg/mL (≈ 133 µM).

The term Papp A→B denotes the apparent permeability from the apical to the basolateral side of a cell layer. The term Papp B→A denotes the apparent permeability from the basolateral to the apical side of a cell layer. By Cmax is commonly meant the peak of the concentration-time curve. The term Tmax denotes the time at which the peak concentration occurs. A word on the AUC: it is concentration integrated over time. High values mean more exposure, low ones less exposure. The bioavailability is the share of a dose that reaches the circulation, judged against a reference dose that is usually intravenous. A higher bioavailability goes with much systemic uptake. Regarding `O=S(=O)(Nc1cccc(CO)c1)c1ccc(-c2ccc(Cl)cc2Cl)cc1`, the solubility thermodynamic at 24 h in series [1] is 40 µg/mL (≈ 98 µM). Further, in series [2], the Papp A→B amounted to 1.5 ×10⁻⁶ cm/s. Moreover, the apparent permeability from basolateral to apical (Papp B→A) in series [3] came out at 5.5 ×10⁻⁶ cm/s. Further, the concentration in series [4] peaked (Cmax) at 30 ng/mL. Also, the time to peak (Tmax) in series [5] was 50 min. In series [6], this compound returned an AUC of 110 ng·h/mL. Also, the bioavailability in series [7] was 8%.

For the compound `O=S(=O)(Nc1cccc(CO)c1)c1ccc(-c2ccc(Cl)cc2F)cc1`, the solubility thermodynamic at 24 h in series [1] was 73 µg/mL (≈ 186 µM).
